Env fusion inh: inhibitors of HIV-1 Env-driven cell-cell fusion, primary screen, HeLa-JRFL effector, CEM21 target cells, luciferase; inhibition, % at 12.3 µM; hit rate 1.1% among 360,000;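 active means mean replicate inhibition score of at least 50 and every replicate individually at or above 50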;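 further: 0% = plate neutral controls and 100% = maraviroc near 300 nM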
FN deposit inh: inhibitors of fibronectin matrix deposition, primary screen, AH1F cells, Alexa488-fibronectin fluorescence, plate reader. inhibition, % at 12.6 µM. AH1F fibroblasts, overnight. hit rate 0.086% among 350,000;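 active means mean inhibition across replicates of 30% or more, regardless of how many single replicates reach that level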;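 further: positive control wells lacked labelled fibronectin entirely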
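Material: AH1F fibroblast monolayer depositing Alexa488-labelled fibronectin into matrix | Input: 10000 AH1F cells/well | Medium: DMEM plus 2% serum, read in PBS | Reagent: Alexa488-fibronectin, 24 nM final in well | Compound dosing: One dose per compound, pinned | Schedule: 1 h adhesion, overnight exposure | Measured by: Fluorescence at 485 nm excitation, 525 nm emission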
ERp5 block: inhibitors of ERp5-driven insulin aggregation, primary screen, biochemical, turbidity, absorbance 650 nm, single point; inhibition, % at 9.99 µM; 90 min; AID 651711, 2012; hit rate 0.05% among 350,000; Protein disulfide-isomerase A6 (Homo sapiens), Q15084;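 active means mean replicate inhibition above about 25%, with every replicate also reaching it, limit read from the data, passing the limit was not always enough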
rRNA inh HTS: reduced GFP signal of wild-type E. coli, primary screen, bacterial rRNA inhibitor project, GFP/RFP fluorescence, OD600, single point; E. coli WT GFP vs humanized-ribosome RFP mutants, 24 h; active compounds read low; DMSO median 0, no signal -100; GFP signal change (wild-type ribosome), % (concentration not given with the values); hit rate 1.6% among 350,000;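 active means significant combined selectivity score with lowered wild-type GFP, culture density cut under 30%, mutant RFP and density less affected; inactive means any of these conditions unmet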
PDI turbidity: inhibitors of human PDI, primary screen, biochemical, turbidity, single point, plate reader | Protein disulfide-isomerase (Homo sapiens), P07237 | PDI insulin aggregation turbidity, A650, 90 min | inhibition, % at 10 µM | hit rate 0.052% among 350,000 | AID 588391, 2011;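 active means mean inhibition across replicates of 30% or more, whatever share of single replicates reach that level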
Target sequence (P07237 whole entry, looked up): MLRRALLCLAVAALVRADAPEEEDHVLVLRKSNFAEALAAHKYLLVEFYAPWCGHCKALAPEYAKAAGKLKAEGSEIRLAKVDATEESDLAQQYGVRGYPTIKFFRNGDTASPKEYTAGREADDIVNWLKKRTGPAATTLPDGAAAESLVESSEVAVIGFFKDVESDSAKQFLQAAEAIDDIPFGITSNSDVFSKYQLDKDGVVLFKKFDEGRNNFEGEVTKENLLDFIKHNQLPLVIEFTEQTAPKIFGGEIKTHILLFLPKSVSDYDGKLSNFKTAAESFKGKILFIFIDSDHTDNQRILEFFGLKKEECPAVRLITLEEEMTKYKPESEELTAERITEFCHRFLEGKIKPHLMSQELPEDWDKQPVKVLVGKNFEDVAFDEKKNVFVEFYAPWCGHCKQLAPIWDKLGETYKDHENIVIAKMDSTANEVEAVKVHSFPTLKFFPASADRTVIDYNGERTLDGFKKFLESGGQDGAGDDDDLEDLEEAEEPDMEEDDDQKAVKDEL
PvdQ inh: P. aeruginosa PvdQ acylase inhibitors, primary screen, biochemical, fluorescence, plate reader and imaging, single point. PvdQ acylase [Pseudomonas aeruginosa LESB58]. purified PvdQ acylase. inhibition, % at 10 µM. hit rate 0.063% among 340,000. AID 488965, 2010; in the data active means inhibition above about 30%, passing the limit was not always enough;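 further: 0% = vehicle neutral wells and 100% = reference inhibitor wells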
* = called active by the depositor; [ ] = remark or other dose. Compounds with a hit are over-represented: about 2.2% of the library has one in this group of screens.

COc1cccc(NC(=O)CN(C)C(=O)c2cccc(S(=O)(=O)N3CCN(c4ccc(F)cc4)CC3)c2)c1 was read as Env fusion inh 39.2, FN deposit inh -1.6, ERp5 block 2.8, rRNA inh HTS -5.5, PDI turbidity 2.0 and PvdQ inh -13.8.
Screening CC(/C=C1\SC(=S)N(NC(=O)c2ccc(O)cc2)C1=O)=C\c1ccccc1 returned FN deposit inh 9.4, ERp5 block 1.1, rRNA inh HTS -24.8*, PDI turbidity 26.3 and PvdQ inh -10.9.
For CNC[C@@H]1Oc2ncc(-c3cccc(C(=O)N(C)C)c3)cc2C(=O)N([C@@H](C)CO)C[C@@H]1C the results were FN deposit inh 3.2 and rRNA inh HTS 6.8.
`CCOc1ccc2nc(NC(=O)C3(C)CC3(Br)Br)sc2c1` (configuration not stated) gave Env fusion inh -78.7, FN deposit inh 4.3, ERp5 block -1.2, rRNA inh HTS -41.9*, PDI turbidity 6.2 and PvdQ inh -11.1.
Screening O=C(C[C@@H]1C[C@H]2c3cc(NS(=O)(=O)c4ccc(F)cc4)ccc3O[C@H]2[C@@H](CO)O1)NCC1CC1 returned Env fusion inh 7.0[16.7 µM], FN deposit inh -21.3 and rRNA inh HTS -4.2.
For O=C(c1ccccc1O)N1N=C(C(F)(F)F)CC1(O)c1ccc([N+](=O)[O-])cc1 (configuration not stated) the results were Env fusion inh 58.7*, FN deposit inh -3.5, ERp5 block -1.1, rRNA inh HTS -18.9, PDI turbidity -4.7 and PvdQ inh -3.4.
For CC(C)(C)N1C(=O)[C@H]2[C@@H](c3ccc(Br)cc3)N3C(=O)N(c4ccccc4)C(=O)[C@@]3(C)[C@H]2C1=O the results were Env fusion inh 104.1*, FN deposit inh -0.6, ERp5 block -6.9, rRNA inh HTS -13.2, PDI turbidity -3.7 and PvdQ inh -10.9.
`Clc1ccc(-c2csc3ncnc(NCCN4CCOCC4)c23)cc1` gave Env fusion inh 63.0*, FN deposit inh 9.8, PDI turbidity 7.6 and PvdQ inh 0.3.
Cc1nonc1C(=O)N/N=C/c1ccc(O)cc1O was read as Env fusion inh -0.2, FN deposit inh -4.6, ERp5 block -0.9, rRNA inh HTS -22.4*, PDI turbidity 8.7 and PvdQ inh 0.0.
COc1cccc(Nc2nc(N)c([N+](=O)[O-])c(N3CCOCC3)n2)c1 was read as Env fusion inh 36.3, FN deposit inh -3.3, ERp5 block 1.2, rRNA inh HTS -29.4*, PDI turbidity -1.8 and PvdQ inh -4.5.
O=C(O)c1ccc(C2NCC(c3ccccc3Cl)c3c2[nH]c2ccccc32)cc1 (configuration not stated) was read as Env fusion inh -76.1, FN deposit inh -2.7, ERp5 block -2.8, rRNA inh HTS -36.9*, PDI turbidity 1.0 and PvdQ inh -1.6.
Screening Brc1ccccc1CN1CCN(Cc2c[nH]c3ccccc23)CC1 returned Env fusion inh 26.5, FN deposit inh 13.7, ERp5 block 1.2 and rRNA inh HTS -22.6*.
O=C(c1ccco1)N1CCN(c2ncnc3c2nnn3Cc2ccccc2Cl)CC1 was read as ERp5 block -0.6, rRNA inh HTS -27.7, PDI turbidity -4.7 and PvdQ inh -12.7.
Screening Cc1ccccc1-c1ccc2c(c1)O[C@H](CN(C)C(=O)Nc1ccc(C(F)(F)F)cc1)[C@H](C)CN([C@@H](C)CO)S2(=O)=O returned Env fusion inh 56.1*[16.7 µM], FN deposit inh -0.7, ERp5 block -0.3 and rRNA inh HTS 4.7.
CCOc1cc(CNc2ccc(Br)cc2)cc(Br)c1OCC(=O)NC(C)(C)C was read as ERp5 block -2.7, rRNA inh HTS 1.2, PDI turbidity 1.2 and PvdQ inh 1.7.
`COc1ccc(OC)c(/C=C2\SC(=S)N(NS(=O)(=O)c3ccccc3)C2=O)c1` gave Env fusion inh 12.5, FN deposit inh 1.6, ERp5 block 0.4, rRNA inh HTS -16.3, PDI turbidity 11.5 and PvdQ inh -4.1.
